{"source": "the EternaBench riboswitch data", "key": {"MS2 coat protein [1]": {"tested_on": "MS2 coat protein", "experiment": "apparent Kd, MS2 coat protein; higher = weaker binding; RNA-MaP array; theophylline 2 mM where present", "outline": "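Green signal from SNAP-549-labelled MS2 coat protein was normalised to red-channel RNA signal and to the median Fmax of control clusters. The protein was titrated from 0.7 or 1.5 nM, doubling to 3 µM, without and then with constant ligand, over designs transcribed by stalled E. coli RNA polymerase on Illumina sequencing-chip clusters, in 100 mM Tris-HCl pH 7.5, 80 mM KCl, 4 mM MgCl2, BSA, DTT, yeast tRNA and Tween-20. The apparent Kd is the median of filtered per-cluster binding-curve fits.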"}, "MS2 coat protein [2]": {"tested_on": "MS2 coat protein", "experiment": "apparent Kd, MS2 coat protein; higher = weaker binding; RNA-MaP array", "outline": "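Designed RNAs were transcribed on an Illumina sequencing chip from sequenced DNA templates. They were incubated at room temperature with fluorescently labeled MS2 coat protein at 1.5 nM to 3 μM, for 0.8–1.5 h at the lowest to 10–20 min at the highest concentrations, in Tris-HCl pH 7.5 buffer with KCl, MgCl2, BSA, DTT, tRNA and Tween20, with or without input ligand. Apparent Kd is the median of per-cluster binding-curve fits. Designs measured on fewer than 10 clusters were excluded.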"}, "[3]": {"conditions": "designed as: ON switch for theophylline, no ligand"}, "[4]": {"conditions": "ligand present: theophylline, designed as: ON switch for theophylline"}, "[5]": {"conditions": "designed as: OFF switch for theophylline, no ligand"}, "[6]": {"conditions": "ligand present: theophylline, designed as: OFF switch for theophylline"}, "[7]": {"conditions": "designed as: ON switch for flavin mononucleotide, no ligand"}, "[8]": {"conditions": "ligand present: flavin mononucleotide, designed as: ON switch for flavin mononucleotide"}, "[9]": {"conditions": "designed as: OFF switch for flavin mononucleotide, no ligand"}, "[10]": {"conditions": "ligand present: flavin mononucleotide, designed as: OFF switch for flavin mononucleotide"}}, "data": [{"sequence": "GGGCCCGUAAGCAGGCCCACAGCGGGUGAUACCAGCAAUAAAACUUGCCCUUGGCAGCACACAGCUACAUGAGGAUCACCCAUGU", "values": [{"measurement": "apparent Kd", "setting": "MS2 coat protein [1]; [3]", "value": 36.5, "unit": "nM"}, {"measurement": "apparent Kd", "setting": "MS2 coat protein [1]; [4]", "value": 63.5, "unit": "nM"}]}, {"sequence": "UAUAUAUAUAUUGAUACCAGCAGAGAAAACGUAUAUCCUAACAUGAGGAUCACCCAUGUAUGCCCUUGGCAGCGAUAUAUAUAUA", "values": [{"measurement": "apparent Kd", "setting": "MS2 coat protein [1]; [5]", "value": 24.3, "unit": "nM"}, {"measurement": "apparent Kd", "setting": "MS2 coat protein [1]; [6]", "value": 31.4, "unit": "nM"}]}, {"sequence": "AAUAACAUGAGGAUCACCCAUGUAAAAGAUACCAGAUGCAUGAUGAUCCCUUGGCAGCUUAACGCUGAUUGAUUACAAUCAGCGA", "values": [{"measurement": "apparent Kd", "setting": "MS2 coat protein [1]; [3]", "value": 28.6, "unit": "nM"}, {"measurement": "apparent Kd", "setting": "MS2 coat protein [1]; [4]", "value": 87, "unit": "nM"}]}, {"sequence": "AAGGUAUCACAGACAUGGGUGUACUGUGAUACCAGCUAGGAAACUAGCCCUUGGCAGCACAUGAGGAUCACCCAUGUAAGAAUAA", "values": [{"measurement": "apparent Kd", "setting": "MS2 coat protein [1]; [5]", "value": 47.4, "unit": "nM"}, {"measurement": "apparent Kd", "setting": "MS2 coat protein [1]; [6]", "value": 141, "unit": "nM"}]}, {"sequence": "UACAUGAGGAUCACCCAUGUAUGAAUAGAUACCAGAUAAAAUAAGGUCCCUUGGCAGCUAGUGAAUCGAGGGUGGGUAUCAUGAU", "values": [{"measurement": "apparent Kd", "setting": "MS2 coat protein [1]; [5]", "value": 10.4, "unit": "nM"}, {"measurement": "apparent Kd", "setting": "MS2 coat protein [1]; [6]", "value": 10.8, "unit": "nM"}]}, {"sequence": "GGUGGGACUUGUGAUACCAGCCUAAUUCUAAACGAAUUGCACAUGAGGAUCACCCAUGUCGGCCCUUGGCAGCAUGAGUAUUUAU", "values": [{"measurement": "apparent Kd", "setting": "MS2 coat protein [1]; [3]", "value": 114, "unit": "nM"}, {"measurement": "apparent Kd", "setting": "MS2 coat protein [1]; [4]", "value": 36.8, "unit": "nM"}]}, {"sequence": "AAUGAGGCCUCUCAACAUGAGGAUCACCCAUGUAACGGAACAAAGGAUAUGGUCCAACUACUAACCCAGAAGGUUGUGACAGAA", "values": [{"measurement": "apparent Kd", "setting": "MS2 coat protein [2]; [7]", "value": 49.1, "unit": "nM"}, {"measurement": "apparent Kd", "setting": "MS2 coat protein [2]; [8]", "value": 40.6, "unit": "nM"}]}, {"sequence": "UGUCGCAGGUUAGAUACCAGCGAGGCGCGGGUAAAUGUUCACAUGAGGAUCACCCAUGUUCGCCCUUGGCAGCUAGUAGGCAUAA", "values": [{"measurement": "apparent Kd", "setting": "MS2 coat protein [2]; [5]", "value": 24.2, "unit": "nM"}, {"measurement": "apparent Kd", "setting": "MS2 coat protein [2]; [6]", "value": 100, "unit": "nM"}]}, {"sequence": "GGUCCCGUAGGAUAUUGCUCAUUGUACAUGAGGAUCACCCAUGUGACUACACUGCACUGGCAAGAAGGACGUUGAU", "values": [{"measurement": "apparent Kd", "setting": "MS2 coat protein [2]; [9]", "value": 83.2, "unit": "nM"}, {"measurement": "apparent Kd", "setting": "MS2 coat protein [2]; [10]", "value": 50.2, "unit": "nM"}]}, {"sequence": "AGGCAACAUGAGGAUCACCCAUGUCAGGAUAUAGUAAACACAAAUACGAGAAAUAUAACUAGAAGGGACAUAAU", "values": [{"measurement": "apparent Kd", "setting": "MS2 coat protein [2]; [9]", "value": 16.6, "unit": "nM"}, {"measurement": "apparent Kd", "setting": "MS2 coat protein [2]; [10]", "value": 18.5, "unit": "nM"}]}, {"sequence": "GCCUAGGGUCAAGGAUAUCACCCAGUGGUCCGUACAUGAGGAUCACCCAUGUCACCGGGAACGGGUGAGAAGGUGAAAAGUCGA", "values": [{"measurement": "apparent Kd", "setting": "MS2 coat protein [2]; [7]", "value": 13.9, "unit": "nM"}, {"measurement": "apparent Kd", "setting": "MS2 coat protein [2]; [8]", "value": 9.93, "unit": "nM"}]}, {"sequence": "GAACCUAUAGGAUAUACAUGAGGAUCACCCAUGUAGCCAUCUAUUCGUGGGACUAGGUGUAGAAGGAUAGCAAA", "values": [{"measurement": "apparent Kd", "setting": "MS2 coat protein [2]; [9]", "value": 12.7, "unit": "nM"}, {"measurement": "apparent Kd", "setting": "MS2 coat protein [2]; [10]", "value": 11.8, "unit": "nM"}]}, {"sequence": "AUGGGUACCACAGGAUAUUAGUAACACAUGAGGAUCACCCAUGUUUUACCGCUUGAAGCUUAGACUAAGAAGGGUGGCUUAGAA", "values": [{"measurement": "apparent Kd", "setting": "MS2 coat protein [2]; [7]", "value": 55.1, "unit": "nM"}, {"measurement": "apparent Kd", "setting": "MS2 coat protein [2]; [8]", "value": 23.9, "unit": "nM"}]}, {"sequence": "GACACCCAAGGAUAUCAAUGAAUCAACAUGAGGAUCACCCAUGUCGUCACCAGAUUAAACUGAGAAGGAGGAGAAA", "values": [{"measurement": "apparent Kd", "setting": "MS2 coat protein [2]; [9]", "value": 11.4, "unit": "nM"}, {"measurement": "apparent Kd", "setting": "MS2 coat protein [2]; [10]", "value": 9.75, "unit": "nM"}]}, {"sequence": "UUUAGUCAAUCGGCCGCCACUGACAUGAGGAUCACCCAUGUAGGUAAGGAUCAACCUCGAAAGUACAGGACCGGGAUUCGCCUCU", "values": [{"measurement": "apparent Kd", "setting": "MS2 coat protein [2]; designed as: OFF switch for tryptophan, no ligand", "value": 53.3, "unit": "nM"}, {"measurement": "apparent Kd", "setting": "MS2 coat protein [2]; ligand present: tryptophan, designed as: OFF switch for tryptophan", "value": 84, "unit": "nM"}]}, {"sequence": "AAUUAUACAUGAGGAUCACCCAUGUCAAAUAUUGAUAGCUGGCAGGAUAUGAUAGAGACGGAAACUCAGAAGGGCCCGAUGAAC", "values": [{"measurement": "apparent Kd", "setting": "MS2 coat protein [2]; [7]", "value": 15, "unit": "nM"}, {"measurement": "apparent Kd", "setting": "MS2 coat protein [2]; [8]", "value": 12.6, "unit": "nM"}]}, {"sequence": "AAAUAAACCGAGGAUAUUAGAUUAGCAUACGAUUAAGAAGGCGGAACAUGAGGAUCACCCAUGUUGGGAGGUCU", "values": [{"measurement": "apparent Kd", "setting": "MS2 coat protein [2]; [9]", "value": 67.8, "unit": "nM"}, {"measurement": "apparent Kd", "setting": "MS2 coat protein [2]; [10]", "value": 211, "unit": "nM"}]}, {"sequence": "UAGACGCACAAACAUGAGGAUCACCCAUGUGUACAGACGCUGCAGGAUAUCCUCUGAAGUUAGUAGGAGAAGGGCAAACAACCU", "values": [{"measurement": "apparent Kd", "setting": "MS2 coat protein [2]; [7]", "value": 44.5, "unit": "nM"}, {"measurement": "apparent Kd", "setting": "MS2 coat protein [2]; [8]", "value": 27.3, "unit": "nM"}]}, {"sequence": "UUGGUUGCAUAGAAGGUGAGAUAGGAUCUACAUGAGGAUCACCCAUGUGUUAUCCCAAUUAGAAUCAAGGAUAUAUUGGCUUAU", "values": [{"measurement": "apparent Kd", "setting": "MS2 coat protein [2]; [7]", "value": 19.1, "unit": "nM"}, {"measurement": "apparent Kd", "setting": "MS2 coat protein [2]; [8]", "value": 15.7, "unit": "nM"}]}, {"sequence": "ACAACUCUCACAGGAUAUUGACAUGAGGAUCACCCAUGUAAUCCAGGGCGAACAUAGGACUGACACAAGAAGGGUGACACCAUC", "values": [{"measurement": "apparent Kd", "setting": "MS2 coat protein [2]; [7]", "value": 20.1, "unit": "nM"}, {"measurement": "apparent Kd", "setting": "MS2 coat protein [2]; [8]", "value": 16.1, "unit": "nM"}]}]}
